Source: ChEMBL document CHEMBL4024781, “Comprehensive Synthesis of Amino Acid-Derived Thiazole Peptidomimetic Analogues to Understand the Enigmatic Drug/Substrate-Binding Site of P-Glycoprotein” (J Med Chem, 2018)

Key:
[1] = target: T1, P-gp (ABCB1) (Homo sapiens, UniProt P08183); test: Activation of human P-gp expressed in high five insect cell membrane vesicles by measuring the vanadate-sensitive ATPase activity of P-gp at 0.5 uM preincubated for 5 mins in the presence of sodium orthovanadate measured after 20 mins by colorimetric method; settings: read-out: Activity
T1 sequence (P08183 whole entry): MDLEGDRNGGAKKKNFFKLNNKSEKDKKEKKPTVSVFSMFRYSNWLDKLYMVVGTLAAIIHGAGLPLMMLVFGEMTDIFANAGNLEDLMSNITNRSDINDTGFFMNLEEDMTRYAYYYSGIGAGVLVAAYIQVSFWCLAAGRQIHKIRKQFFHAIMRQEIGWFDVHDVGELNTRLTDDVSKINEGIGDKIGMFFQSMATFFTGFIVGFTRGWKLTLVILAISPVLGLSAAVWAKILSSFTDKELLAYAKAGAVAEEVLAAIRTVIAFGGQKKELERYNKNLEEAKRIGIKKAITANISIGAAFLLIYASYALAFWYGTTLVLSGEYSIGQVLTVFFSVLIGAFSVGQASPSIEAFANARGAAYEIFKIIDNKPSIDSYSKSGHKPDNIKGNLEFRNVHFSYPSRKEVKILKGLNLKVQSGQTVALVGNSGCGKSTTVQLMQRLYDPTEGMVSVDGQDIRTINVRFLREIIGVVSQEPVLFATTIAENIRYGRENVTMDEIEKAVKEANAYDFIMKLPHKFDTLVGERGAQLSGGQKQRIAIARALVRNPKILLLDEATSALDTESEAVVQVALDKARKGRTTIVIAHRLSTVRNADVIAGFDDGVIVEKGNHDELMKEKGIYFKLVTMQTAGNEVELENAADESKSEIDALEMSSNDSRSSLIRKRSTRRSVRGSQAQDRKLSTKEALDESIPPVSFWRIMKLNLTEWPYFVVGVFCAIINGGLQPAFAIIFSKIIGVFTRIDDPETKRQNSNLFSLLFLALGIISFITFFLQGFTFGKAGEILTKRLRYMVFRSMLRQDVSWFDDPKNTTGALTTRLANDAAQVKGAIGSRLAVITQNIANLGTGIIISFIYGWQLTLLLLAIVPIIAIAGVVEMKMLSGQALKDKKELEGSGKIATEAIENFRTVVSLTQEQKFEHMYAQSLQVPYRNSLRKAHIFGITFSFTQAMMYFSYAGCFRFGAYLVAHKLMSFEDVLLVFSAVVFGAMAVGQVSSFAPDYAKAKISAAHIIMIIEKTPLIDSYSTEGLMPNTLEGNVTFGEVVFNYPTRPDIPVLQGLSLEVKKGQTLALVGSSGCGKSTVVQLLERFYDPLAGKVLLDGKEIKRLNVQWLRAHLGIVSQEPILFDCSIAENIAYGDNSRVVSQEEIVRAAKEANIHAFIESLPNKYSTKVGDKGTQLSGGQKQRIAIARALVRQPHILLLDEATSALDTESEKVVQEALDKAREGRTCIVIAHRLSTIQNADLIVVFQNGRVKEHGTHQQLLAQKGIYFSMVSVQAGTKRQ

[2] = target: T1, P-gp (ABCB1); test: Activation of human P-gp expressed in high five insect cell membrane vesicles by measuring the vanadate-sensitive ATPase activity of P-gp at 0.05 uM preincubated for 5 mins in the presence of sodium orthovanadate measured after 20 mins by colorimetric method; settings: read-out: Activity
[3] = target: T1, P-gp (ABCB1); test: Inhibition of human P-gp expressed in high five insect cell membrane vesicles by measuring the vanadate-sensitive ATPase activity of P-gp at 2.5 uM preincubated for 5 mins in the presence of sodium orthovanadate measured after 20 mins by colorimetric method
[4] = target: T1, P-gp (ABCB1); test: Inhibition of human P-gp expressed in high five insect cell membrane vesicles by measuring the vanadate-sensitive ATPase activity of P-gp at 0.5 uM preincubated for 5 mins in the presence of sodium orthovanadate measured after 20 mins by colorimetric method
[5] = target: T1, P-gp (ABCB1); test: Activation of human P-gp expressed in high five insect cell membrane vesicles by measuring the vanadate-sensitive ATPase activity of P-gp at 2.5 uM preincubated for 5 mins in the presence of sodium orthovanadate measured after 20 mins by colorimetric method; settings: read-out: Activity
[6] = target: T2, ATP-dependent translocase ABCB1 (Homo sapiens, UniProt P08183); test: Inhibition of human P-gp transfected in HEK293 cells assessed as potentiation of paclitaxel-induced cytotoxicity by measuring fold reduction in paclitaxel IC50 at 10 uM pre-incubated for 1 hr before paclitaxel addition and measured after 72 hrs by MTT assay; type: cell-based; settings: hek293, 72 h
T2 sequence (P08183 whole entry): as above
Method in brief: (§1)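 HEK293 cells stably transfected with ABCB1 or empty pcDNA3.1 vector, kept in G418. Seeded at 5000/well and grown 24 h, then given modulator at 10 μM for 1 h before serially diluted paclitaxel (up to 10 μM). MTT read at 570 nm after 72 h. Paclitaxel IC50 from four experiments in triplicate. Fold resistance = IC50 with modulator ÷ IC50 of paclitaxel alone in vector-control cells.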

[7] = Cytotoxicity in P-gp tranfected HEK293 cells assessed as cell survival at 10 uM after 72 hrs by MTT assay; type: ADME, cell-based; settings: human, P-gp transfected HEK293 cells
Method in brief: (§2)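 HEK293 cells stably transfected with empty pcDNA3.1 vector or ABCB1 vector, kept in DMEM with 10% FBS, 1% penicillin/streptomycin, and 2 mg/mL G418 at 37°C in 5% CO2. Cells were seeded at 5000/well, and after 24 h treated with test compound alone, diluted from 10 mM DMSO stocks into medium. After 72 h, viability was read by MTT (4 mg/mL, 4 h), with formazan dissolved in DMSO and absorbance read at 570 nm.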

[8] = tested on: HEK293; test: Potentiation of paclitaxel-induced cytotoxicity against parental HEK293-pcDNA 3.1 transfected cells assessed as fold reduction in paclitaxel IC50 at 10 uM pre-incubated for 1 hr before paclitaxel addition and measured after 72 hrs by MTT assay; type: functional, Homo sapiens; method in brief: as §1
[9] = target: T3, Cytochrome P450 3A4 (Homo sapiens, UniProt P08684); test: Inhibition of CYP3A4 (unknown origin); type: ADME
T3 sequence (P08684 whole entry): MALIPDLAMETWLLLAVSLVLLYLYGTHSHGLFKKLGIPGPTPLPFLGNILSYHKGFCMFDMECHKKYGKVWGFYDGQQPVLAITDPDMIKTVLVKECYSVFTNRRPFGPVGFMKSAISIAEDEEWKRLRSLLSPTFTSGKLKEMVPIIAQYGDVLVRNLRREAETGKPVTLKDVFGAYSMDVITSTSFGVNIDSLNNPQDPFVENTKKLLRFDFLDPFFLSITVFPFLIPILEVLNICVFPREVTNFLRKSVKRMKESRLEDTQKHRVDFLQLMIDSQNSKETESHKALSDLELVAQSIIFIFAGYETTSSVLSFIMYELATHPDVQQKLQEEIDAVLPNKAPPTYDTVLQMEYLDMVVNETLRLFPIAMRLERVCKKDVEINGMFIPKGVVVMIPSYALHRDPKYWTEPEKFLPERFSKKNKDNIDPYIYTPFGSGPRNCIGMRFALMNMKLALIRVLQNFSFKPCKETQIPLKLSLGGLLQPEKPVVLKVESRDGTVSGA

[10] = Cytotoxicity in parental HEK293-pcDNA 3.1 transfected cells assessed as cell survival at 10 uM after 72 hrs by MTT assay; type: cell-based; settings: human, parental HEK293 cells transfected with pcDNA 3.1; method in brief: as §2
[11] = target: T1, P-gp (ABCB1); test: Displacement of [125I]-IAAP from human P-gp expressed in high five insect cell membrane vesicles at >5 uM preincubated for 10 mins followed by photocrosslinking for 10 mins by exposing under UV light for 10 mins by SDS-PAGE based method; settings: probe [125I]-IAAP, read-out: Imax
Method in brief: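 Membrane vesicles (65–75 μg protein/100 μL) incubated with compound (0–5 or 0–10 μM) in 50 mM MES-Tris pH 6.8, 150 mM NaCl, 37 °C 10 min, then moved to 4 °C. 4–5 nM [125I]-IAAP (2200 Ci/mmol) added under subdued light, cross-linked at 366 nm UV 10 min. P-gp band incorporation quantified after SDS-PAGE, DMSO-only sample = 100%.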

[12] = target: T4, CYP3A4 (Homo sapiens, UniProt P08684); test: (§3) Inhibition of CYP3A4 (unknown origin) at 25 uM by fluorescence based-vivid CYP450 green screening kit based assay; type: ADME
T4 sequence (P08684 whole entry): as above

[13] = target: T2, ATP-dependent translocase ABCB1; test: Displacement of [125I]-IAAP from human P-gp expressed in high five insect cell membrane vesicles preincubated for 10 mins followed by photocrosslinking for 10 mins by exposing under UV light for 10 mins by SDS-PAGE based method; settings: for inhibition (INH): human, 10 min
Method in brief: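 Membrane vesicles from P-gp-expressing High Five insect cells (65–75 μg protein/100 μL) incubated with compound (0–5 or 0–10 μM) in 50 mM MES-Tris pH 6.8, 150 mM NaCl, 37 °C, 10 min; moved to 4 °C, 4–5 nM [125I]-IAAP added under subdued light; 366 nm UV 10 min; P-gp band incorporation quantified after SDS-PAGE, DMSO-only as 100%.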

[14] = target: T4, CYP3A4; test: Inhibition of CYP3A4 (unknown origin) at 50 uM by fluorescence based-vivid CYP450 green screening kit based assay; type: ADME
[15] = target: T1, P-gp (ABCB1); test: Inhibition of human P-gp expressed in high five insect cell membrane vesicles by measuring the vanadate-sensitive ATPase activity of P-gp at 0.05 uM preincubated for 5 mins in the presence of sodium orthovanadate measured after 20 mins by colorimetric method
[16] = target: T3, Cytochrome P450 3A4; test: as §3; type: ADME; settings: 25 µM

Compound | activity at 20 min, 0.5 µM [1] [%] | activity at 20 min, 0.05 µM [2] [%] | inhibition at 20 min, 2.5 µM [3] [%] | inhibition at 20 min, 0.5 µM [4] [%] | fold change (FC) [6] | viability at 72 h, 10 µM [7] [%] | fold change (FC) [8] | viability at 72 h, 10 µM [10] [%] | further results
CC(C)[C@H](NC(=O)C1CCC(F)(F)CC1)c1nc(C(=O)NC2CCC(F)(F)CC2)cs1 | ≤ 10 |  | 16.4 |  |  |  |  |  | 
COc1cc(C(=O)N[C@H](c2nc(C(=O)Nc3ccccc3C(=O)c3ccccc3)cs2)C(C)C)cc(OC)c1OC | 83 | 54 |  |  | 0.6 | > 80 | 1 | > 80 | activity at 20 min, 2.5 µM [5]: 88%; IC50 [9]: 8230 nM
COc1cc(C(=O)N[C@H](c2nc(C(=O)NC3CCC(F)(F)CC3)cs2)C(C)C)cc(OC)c1OC |  |  | 33.9 | 30.7 | 0.6 | > 80 | 0.6 | > 80 | Emax at 10 min [11]: 90%; inhibition at 25 µM [12]: 9.32%; IC50 [13]: 100 nM; inhibition (INH) [13]: Dose-dependent effect; inhibition at 50 µM [14]: 28.7%
COc1cc(C(=O)N[C@H](c2nc(C(=O)NC3CCCCC3)cs2)C(C)C)cc(OC)c1OC |  |  |  | 18 | 0.6 | > 80 | 1 | > 80 | inhibition at 20 min, 0.05 µM [15]: 20%; inhibition at 25 µM [12]: 7.03%; inhibition at 50 µM [14]: 52%
COc1cc(C(=O)NC(Cc2ccccc2)c2nc(C(=O)NC3CCC(F)(F)CC3)cs2)cc(OC)c1OC (stereo not given) |  |  | 42.5 | 39.6 | 1.7 | > 80 | 0.5 | > 80 | inhibition (INH) [16]: Not Active; IC50 [13]: 760 nM; inhibition (INH) [13]: Dose-dependent effect; inhibition at 50 µM [14]: 32.9%
CC(C)[C@H](NC(=O)c1cccc(N)c1)c1nc(C(=O)Nc2ccccc2C(=O)c2ccccc2)cs1 | 308 | 376 |  |  | 17.9 | > 80 | 0.5 | > 80 | inhibition at 25 µM [12]: 43.6%; inhibition at 50 µM [14]: 83.3%
COc1cc(C(=O)N[C@H](c2nc(C(=O)N[C@@H]3CCCc4ccccc43)cs2)C(C)C)cc(OC)c1OC | 33.9 |  |  |  | 2.9 | > 80 | 1.4 | > 80 | activity at 20 min, 2.5 µM [5]: 31.3%
COc1ccc(CCN(C)CCCC(C#N)(c2ccc(OC)c(OC)c2)C(C)C)cc1OC (stereo not given) |  |  |  |  |  | > 80 | 0.9 | > 80 | 
O[C@@H](COc1cccc2ncccc12)CN1CCN([C@@H]2c3ccccc3[C@@H]3[C@H](c4ccccc42)C3(F)F)CC1 [ZOSUQUIDAR] |  |  |  |  |  | > 80 |  | > 80 | 

Further lines, with some results ahead:

activity at 20 min, 0.5 µM [1] [%] | activity at 20 min, 0.05 µM [2] [%] | inhibition at 20 min, 2.5 µM [3] [%] | inhibition at 20 min, 0.5 µM [4] [%] | Compound | fold change (FC) [6] | viability at 72 h, 10 µM [7] [%] | fold change (FC) [8] | viability at 72 h, 10 µM [10] [%] | further results
52 | ≤ 10 |  |  | COc1cc(C(=O)N[C@H](c2nc(C(=O)Nc3ccccc3NC(=O)c3ccccc3)cs2)C(C)C)cc(OC)c1OC |  |  |  |  | 
112 | 15 |  |  | COc1cc(C(=O)N[C@H](c2nc(C(=O)Nc3ccccc3Cc3ccccc3)cs2)C(C)C)cc(OC)c1OC |  |  |  |  | 
≤ 10 | ≤ 10 |  |  | COc1cc(C(=O)N[C@H](c2nc(C(=O)NC3CC3)cs2)C(C)C)cc(OC)c1OC |  |  |  |  | 
≤ 10 |  | 21.7 |  | COc1cc(C(=O)NC(c2nc(C(=O)NC3CCC(C(F)(F)F)CC3)cs2)C(C)C)cc(OC)c1OC (stereo not given) |  |  |  |  | 
≤ 10 | ≤ 10 |  |  | COc1cc(C(=O)N[C@H](c2nc(C(=O)NC34CC5CC(CC(C5)C3)C4)cs2)C(C)C)cc(OC)c1OC |  |  |  |  | 
 |  | 23 | 22.4 | COc1cc(C(=O)NC(Cc2ccc(O)cc2)c2nc(C(=O)NC3CCC(F)(F)CC3)cs2)cc(OC)c1OC (stereo not given) |  |  |  |  | 
 |  |  | 27 | COc1cc(C(=O)N[C@H](c2nc(C(=O)NCC3CCC(F)(F)CC3)cs2)C(C)C)cc(OC)c1OC |  |  |  |  | activity at 20 min, 2.5 µM [5]: 20.7%
 |  | 25.9 | 37.4 | COc1cc(C(=O)N[C@H](c2nc(C(=S)NC3CCC(F)(F)CC3)cs2)C(C)C)cc(OC)c1OC |  |  |  |  | 
149 | 309 |  |  | COc1cc(C(=O)N[C@H](c2nc(C(=O)Nc3ccccc3C(=O)c3ccc(Br)cc3)cs2)C(C)C)cc(OC)c1OC |  |  |  |  | 
 |  | 23.3 | 16.6 | CC(C)[C@H](NC(=O)c1cc(F)c(F)c(F)c1)c1nc(C(=O)NC2CCC(F)(F)CC2)cs1 |  |  |  |  | 
88 | ≤ 10 |  |  | COc1cc(C(=O)N[C@H](c2nc(C(=O)Nc3ccccc3Oc3ccccc3)cs2)C(C)C)cc(OC)c1OC |  |  |  |  | 
